Laboratory results as given in ChEMBL document CHEMBL3864121, “Development of ebsulfur analogues as potent antibacterials against methicillin-resistant Staphylococcus aureus” (Bioorg Med Chem, 2016).
Values after ≈ are worked out from the molar mass of the structure shown.

Legend:
Assay type in all cases: functional
Staphylococcus aureus [1] = experiment: Antibacterial activity against methicillin-sensitive Staphylococcus aureus ATCC 6538 measured after overnight incubation by broth double-dilution method
Method in brief: (§1)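 MIC by broth double-dilution in liquid Mueller-Hinton medium. Values are reported in µg/mL.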

Staphylococcus aureus [2] = experiment: Antibacterial activity against methicillin-sensitive Staphylococcus aureus ATCC 25923 measured after overnight incubation by broth double-dilution method; method in brief: as §1
Staphylococcus aureus [3] = experiment: Antibacterial activity against methicillin-sensitive Staphylococcus aureus ATCC 29213 measured after overnight incubation by broth double-dilution method; method in brief: as §1
Staphylococcus aureus [4] = experiment: Antibacterial activity against methicillin-resistant Staphylococcus aureus ATCC 33591 measured after overnight incubation by broth double-dilution method; method in brief: as §1
Staphylococcus aureus [5] = experiment: Antibacterial activity against methicillin-resistant Staphylococcus aureus 1 measured after overnight incubation by broth double-dilution method; method in brief: as §1
Staphylococcus aureus [6] = experiment: Antibacterial activity against methicillin-resistant Staphylococcus aureus 2 measured after overnight incubation by broth double-dilution method; method in brief: as §1
Staphylococcus aureus [7] = experiment: Antibacterial activity against methicillin-resistant Staphylococcus aureus BRS3 measured after overnight incubation by broth double-dilution method; method in brief: as §1
Staphylococcus aureus [8] = experiment: Antibacterial activity against methicillin-resistant Staphylococcus aureus C1 measured after overnight incubation by broth double-dilution method; method in brief: as §1
Staphylococcus aureus [9] = experiment: Antibacterial activity against methicillin-resistant Staphylococcus aureus C2 measured after overnight incubation by broth double-dilution method; method in brief: as §1
Staphylococcus aureus [10] = experiment: Antibacterial activity against methicillin-resistant Staphylococcus aureus C7 measured after overnight incubation by broth double-dilution method; method in brief: as §1
Staphylococcus aureus [11] = experiment: Antibacterial activity against methicillin-resistant Staphylococcus aureus C14 measured after overnight incubation by broth double-dilution method; method in brief: as §1
Staphylococcus aureus [12] = experiment: Antibacterial activity against methicillin-resistant Staphylococcus aureus C16 measured after overnight incubation by broth double-dilution method; method in brief: as §1
Staphylococcus aureus [13] = experiment: Antibacterial activity against methicillin-resistant Staphylococcus aureus C19 measured after overnight incubation by broth double-dilution method; method in brief: as §1
Staphylococcus aureus [14] = experiment: Antibacterial activity against methicillin-resistant Staphylococcus aureus G1 measured after overnight incubation by broth double-dilution method; method in brief: as §1
Staphylococcus aureus [15] = experiment: Antibacterial activity against methicillin-resistant Staphylococcus aureus G6 measured after overnight incubation by broth double-dilution method; method in brief: as §1
Staphylococcus aureus [16] = experiment: Antibacterial activity against methicillin-resistant Staphylococcus aureus G12 measured after overnight incubation by broth double-dilution method; method in brief: as §1
Staphylococcus aureus [17] = experiment: Antibacterial activity against methicillin-resistant Staphylococcus aureus G14 measured after overnight incubation by broth double-dilution method; method in brief: as §1
Staphylococcus aureus [18] = experiment: Antibacterial activity against methicillin-resistant Staphylococcus aureus NRS4 measured after overnight incubation by broth double-dilution method; method in brief: as §1
Staphylococcus aureus [19] = experiment: Antibacterial activity against methicillin-resistant Staphylococcus aureus NRS51 measured after overnight incubation by broth double-dilution method; method in brief: as §1
Staphylococcus aureus [20] = experiment: Antibacterial activity against methicillin-resistant Staphylococcus aureus NRS77 measured after overnight incubation by broth double-dilution method; method in brief: as §1
Staphylococcus aureus [21] = experiment: Antibacterial activity against methicillin-resistant Staphylococcus aureus S14 measured after overnight incubation by broth double-dilution method; method in brief: as §1
Staphylococcus aureus [22] = experiment: Antibacterial activity against methicillin-resistant Staphylococcus aureus S17 measured after overnight incubation by broth double-dilution method; method in brief: as §1
Staphylococcus aureus [23] = experiment: Antibacterial activity against methicillin-resistant Staphylococcus aureus S22 measured after overnight incubation by broth double-dilution method; method in brief: as §1
Staphylococcus aureus [24] = experiment: Antibacterial activity against methicillin-resistant Staphylococcus aureus S24 measured after overnight incubation by broth double-dilution method; method in brief: as §1
Staphylococcus aureus [25] = experiment: Antibacterial activity against methicillin-resistant Staphylococcus aureus USA100 measured after overnight incubation by broth double-dilution method; method in brief: as §1
Staphylococcus aureus [26] = experiment: Antibacterial activity against methicillin-resistant Staphylococcus aureus USA200 measured after overnight incubation by broth double-dilution method; method in brief: as §1
Staphylococcus aureus [27] = experiment: Antibacterial activity against methicillin-resistant Staphylococcus aureus USA300 measured after overnight incubation by broth double-dilution method; method in brief: as §1
Staphylococcus aureus [28] = experiment: Antibacterial activity against methicillin-resistant Staphylococcus aureus USA600 measured after overnight incubation by broth double-dilution method; method in brief: as §1
[29] = tested on: Staphylococcus epidermidis; experiment: Antibacterial activity against Staphylococcus epidermidis ATCC 35984 measured after overnight incubation by broth double-dilution method; conditions: RP62A
Method in brief: (§2)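 MIC by broth double-dilution in Mueller-Hinton medium. Re-testing at the time-kill inoculum used 1×10^6 CFU/mL.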

Enterococcus faecalis [30] = experiment: Antibacterial activity against Enterococcus faecalis ATCC 29212 measured after overnight incubation by broth double-dilution method; method in brief: as §2
Enterococcus faecalis [31] = experiment: Antibacterial activity against Enterococcus faecalis ATCC 49533 measured after overnight incubation by broth double-dilution method; method in brief: as §2
Enterococcus faecium = experiment: Antibacterial activity against Enterococcus faecium BM4105-RF measured after overnight incubation by broth double-dilution method; method in brief: as §1
Enterococcus = experiment: Antibacterial activity against Vancomycin-resistant Enterococcus measured after overnight incubation by broth double-dilution method; method in brief: as §1
Listeria monocytogenes = experiment: Antibacterial activity against Listeria monocytogenes ATCC 19115 measured after overnight incubation by broth double-dilution method; method in brief: as §2
[32] = tested on: Mycolicibacterium smegmatis; experiment: Antibacterial activity against Mycobacterium smegmatis MC2-155 measured after overnight incubation by broth double-dilution method; conditions: str. MC2 155; method in brief: as §1

Compound | MIC (Staphylococcus aureus [1]) [µg/mL] | MIC (Staphylococcus aureus [2]) [µg/mL] | MIC (Staphylococcus aureus [3]) [µg/mL] | MIC (Staphylococcus aureus [4]) [µg/mL] | MIC (Staphylococcus aureus [5]) [µg/mL] | MIC (Staphylococcus aureus [6]) [µg/mL] | MIC (Staphylococcus aureus [7]) [µg/mL] | MIC (Staphylococcus aureus [8]) [µg/mL] | MIC (Staphylococcus aureus [9]) [µg/mL] | MIC (Staphylococcus aureus [10]) [µg/mL] | MIC (Staphylococcus aureus [11]) [µg/mL] | MIC (Staphylococcus aureus [12]) [µg/mL] | MIC (Staphylococcus aureus [13]) [µg/mL] | MIC (Staphylococcus aureus [14]) [µg/mL] | MIC (Staphylococcus aureus [15]) [µg/mL] | MIC (Staphylococcus aureus [16]) [µg/mL] | MIC (Staphylococcus aureus [17]) [µg/mL] | MIC (Staphylococcus aureus [18]) [µg/mL] | MIC (Staphylococcus aureus [19]) [µg/mL] | MIC (Staphylococcus aureus [20]) [µg/mL] | further results
O=c1c2ccccc2sn1C1CCCCC1 | 7.8 (≈ 33.4 µM) | 3.9 (≈ 16.7 µM) | 3.8 (≈ 16.3 µM) | 2 (≈ 8.57 µM) | 2 (≈ 8.57 µM) | 3.9 (≈ 16.7 µM) | 7.8 (≈ 33.4 µM) | 2 (≈ 8.57 µM) | 3.9 (≈ 16.7 µM) | 3.9 (≈ 16.7 µM) | 2 (≈ 8.57 µM) | 3.9 (≈ 16.7 µM) | 3.9 (≈ 16.7 µM) | 2 (≈ 8.57 µM) | 3.9 (≈ 16.7 µM) | 3.9 (≈ 16.7 µM) | 3.9 (≈ 16.7 µM) | 3.9 (≈ 16.7 µM) | 3.9 (≈ 16.7 µM) | 3.9 (≈ 16.7 µM) | MIC (Staphylococcus aureus [21]): 0.5 µg/mL (≈ 2.14 µM); MIC (Staphylococcus aureus [22]): 7.8 µg/mL (≈ 33.4 µM); MIC (Staphylococcus aureus [23]): 7.8 µg/mL (≈ 33.4 µM); MIC (Staphylococcus aureus [24]): 3.9 µg/mL (≈ 16.7 µM); MIC (Staphylococcus aureus [25]): 7.8 µg/mL (≈ 33.4 µM); MIC (Staphylococcus aureus [26]): 7.8 µg/mL (≈ 33.4 µM); MIC (Staphylococcus aureus [27]): 7.8 µg/mL (≈ 33.4 µM); MIC (Staphylococcus aureus [28]): 7.8 µg/mL (≈ 33.4 µM); MIC [29]: 2 µg/mL (≈ 8.57 µM); MIC (Enterococcus faecalis [30]): > 125 µg/mL; MIC (Enterococcus faecalis [31]): > 125 µg/mL; MIC (Enterococcus faecium): > 125 µg/mL; MIC (Enterococcus): 2 µg/mL (≈ 8.57 µM); MIC (Listeria monocytogenes): 3.9 µg/mL (≈ 16.7 µM); MIC [32]: 2 µg/mL (≈ 8.57 µM)
O=c1c2ccccc2sn1CCCc1ccccc1 | 3.9 (≈ 14.5 µM) | 2 (≈ 7.42 µM) | 2 (≈ 7.42 µM) | 1 (≈ 3.71 µM) | 0.5 (≈ 1.86 µM) | 2 (≈ 7.42 µM) | 3.9 (≈ 14.5 µM) | 2 (≈ 7.42 µM) | 2 (≈ 7.42 µM) | 2 (≈ 7.42 µM) | 3.9 (≈ 14.5 µM) | 3.9 (≈ 14.5 µM) | 2 (≈ 7.42 µM) | 0.5 (≈ 1.86 µM) | 2 (≈ 7.42 µM) | 2 (≈ 7.42 µM) | 2 (≈ 7.42 µM) | 2 (≈ 7.42 µM) | 2 (≈ 7.42 µM) | 2 (≈ 7.42 µM) | MIC (Staphylococcus aureus [21]): ≤ 0.25 µg/mL; MIC (Staphylococcus aureus [22]): 2 µg/mL (≈ 7.42 µM); MIC (Staphylococcus aureus [23]): 3.9 µg/mL (≈ 14.5 µM); MIC (Staphylococcus aureus [24]): 2 µg/mL (≈ 7.42 µM); MIC (Staphylococcus aureus [25]): 2 µg/mL (≈ 7.42 µM); MIC (Staphylococcus aureus [26]): 3.9 µg/mL (≈ 14.5 µM); MIC (Staphylococcus aureus [27]): 2 µg/mL (≈ 7.42 µM); MIC (Staphylococcus aureus [28]): 3.9 µg/mL (≈ 14.5 µM); MIC [29]: 2 µg/mL (≈ 7.42 µM); MIC (Enterococcus faecalis [30]): 15.6 µg/mL (≈ 57.9 µM); MIC (Enterococcus faecalis [31]): > 125 µg/mL; MIC (Enterococcus faecium): 15.6 µg/mL (≈ 57.9 µM); MIC (Enterococcus): 0.5 µg/mL (≈ 1.86 µM); MIC (Listeria monocytogenes): 2 µg/mL (≈ 7.42 µM); MIC [32]: 3.9 µg/mL (≈ 14.5 µM)
